The source made the active and inactive calls. The rule behind the calls is not given here.
Assays:
Mus musculus [1] = assay: Antialzheimer activity in 5XFAD mouse assessed as microglial numbers by measuring number of Iba positive cells per FOV in […] cortex at 75 ppm administered as rodent chow starting from 1.5 months and measured after 5 months by immunolabeling based confocal microscopic analysis (reference value: 176 to 654); format: functional; settings: route po, time 3.5 months, 2555 h
Outline: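 5xFAD mice fed PLX3397 at 75 ppm in AIN-76A chow from 1.5 to 5 months of age; retrosplenial and somatosensory cortex sections stained with Thio-S and immunolabeled for IBA1; confocal imaging, IBA1+ cells and plaques quantified per region; two-tailed independent t-test, n = 4–5 per group, mean ± SEM.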

[2] = target: T1, Macrophage colony-stimulating factor 1 receptor (Mus musculus) (UniProt P09581); assay: In vivo inhibition of CSF1R in 5XFAD mouse assessed as appearance of CAA in […] cortex at 600 ppm administered as rodent chow starting from 1.5 months and measured after 5 months by immunolabeling based confocal microscopic analysis; settings: route po, time 3.5 months
T1 sequence (whole entry): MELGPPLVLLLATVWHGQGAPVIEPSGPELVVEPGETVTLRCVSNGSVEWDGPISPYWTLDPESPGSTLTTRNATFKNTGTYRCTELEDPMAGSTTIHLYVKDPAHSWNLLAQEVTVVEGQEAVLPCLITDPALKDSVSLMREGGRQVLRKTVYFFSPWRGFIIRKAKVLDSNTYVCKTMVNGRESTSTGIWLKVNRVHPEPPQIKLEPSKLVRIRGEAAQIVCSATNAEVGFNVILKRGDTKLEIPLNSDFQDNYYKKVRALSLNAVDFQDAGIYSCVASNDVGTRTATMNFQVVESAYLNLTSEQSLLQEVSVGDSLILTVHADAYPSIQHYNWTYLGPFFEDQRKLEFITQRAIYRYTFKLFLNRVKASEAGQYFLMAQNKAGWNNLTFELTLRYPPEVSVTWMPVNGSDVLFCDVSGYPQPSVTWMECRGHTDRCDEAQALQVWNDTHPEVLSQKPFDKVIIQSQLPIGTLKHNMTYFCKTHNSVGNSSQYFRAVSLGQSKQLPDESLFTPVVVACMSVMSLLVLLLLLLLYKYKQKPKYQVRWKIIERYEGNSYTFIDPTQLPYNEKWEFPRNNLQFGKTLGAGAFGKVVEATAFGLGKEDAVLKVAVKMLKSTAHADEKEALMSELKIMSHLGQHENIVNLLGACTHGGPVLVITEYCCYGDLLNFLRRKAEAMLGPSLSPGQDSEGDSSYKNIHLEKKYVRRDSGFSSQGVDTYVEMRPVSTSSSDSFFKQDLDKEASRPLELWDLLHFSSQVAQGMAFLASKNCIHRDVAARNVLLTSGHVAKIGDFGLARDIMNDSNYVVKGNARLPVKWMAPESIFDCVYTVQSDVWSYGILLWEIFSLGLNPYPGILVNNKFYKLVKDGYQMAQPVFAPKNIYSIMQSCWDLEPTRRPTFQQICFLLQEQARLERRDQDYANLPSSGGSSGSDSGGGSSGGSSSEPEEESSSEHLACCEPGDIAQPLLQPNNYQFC

[3] = target: Tyrosine-protein kinase receptor UFO (Homo sapiens, UniProt P30530); assay: Inhibition of AXL (unknown origin)
Sequence of Tyrosine-protein kinase receptor UFO (P30530 whole entry): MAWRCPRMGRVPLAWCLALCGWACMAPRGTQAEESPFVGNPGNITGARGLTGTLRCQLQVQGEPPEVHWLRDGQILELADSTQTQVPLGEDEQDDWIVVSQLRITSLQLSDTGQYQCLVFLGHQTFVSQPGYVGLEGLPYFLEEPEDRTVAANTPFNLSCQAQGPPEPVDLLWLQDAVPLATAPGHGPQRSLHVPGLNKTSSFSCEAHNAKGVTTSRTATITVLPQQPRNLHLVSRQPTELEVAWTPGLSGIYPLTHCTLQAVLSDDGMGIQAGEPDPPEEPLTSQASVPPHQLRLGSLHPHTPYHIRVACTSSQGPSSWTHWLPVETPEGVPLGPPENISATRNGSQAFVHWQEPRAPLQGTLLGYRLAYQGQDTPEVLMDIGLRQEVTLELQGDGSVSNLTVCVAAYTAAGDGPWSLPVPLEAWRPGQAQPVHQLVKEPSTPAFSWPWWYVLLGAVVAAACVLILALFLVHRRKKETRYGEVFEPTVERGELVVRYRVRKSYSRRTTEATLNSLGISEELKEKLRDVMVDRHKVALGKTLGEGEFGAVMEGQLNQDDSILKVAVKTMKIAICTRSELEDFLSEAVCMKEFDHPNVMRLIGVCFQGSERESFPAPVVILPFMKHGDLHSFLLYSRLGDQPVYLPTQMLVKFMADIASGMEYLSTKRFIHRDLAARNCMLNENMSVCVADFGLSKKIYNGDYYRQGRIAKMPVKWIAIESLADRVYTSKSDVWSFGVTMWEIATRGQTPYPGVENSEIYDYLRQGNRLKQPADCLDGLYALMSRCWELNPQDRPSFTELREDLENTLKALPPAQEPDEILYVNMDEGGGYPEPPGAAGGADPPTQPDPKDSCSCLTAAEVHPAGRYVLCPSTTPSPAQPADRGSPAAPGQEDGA

[4] = AUC (0 to infinity) in mouse at 45 mg/kg, po administered as single dose via gavage; format: ADME, organism-based; settings: in vivo
[5] = target: Serine/threonine-protein kinase MARK2 (Homo sapiens, UniProt Q7KZI7); assay: Inhibition of MARK2 (unknown origin)
Sequence of Serine/threonine-protein kinase MARK2 (Q7KZI7 whole entry): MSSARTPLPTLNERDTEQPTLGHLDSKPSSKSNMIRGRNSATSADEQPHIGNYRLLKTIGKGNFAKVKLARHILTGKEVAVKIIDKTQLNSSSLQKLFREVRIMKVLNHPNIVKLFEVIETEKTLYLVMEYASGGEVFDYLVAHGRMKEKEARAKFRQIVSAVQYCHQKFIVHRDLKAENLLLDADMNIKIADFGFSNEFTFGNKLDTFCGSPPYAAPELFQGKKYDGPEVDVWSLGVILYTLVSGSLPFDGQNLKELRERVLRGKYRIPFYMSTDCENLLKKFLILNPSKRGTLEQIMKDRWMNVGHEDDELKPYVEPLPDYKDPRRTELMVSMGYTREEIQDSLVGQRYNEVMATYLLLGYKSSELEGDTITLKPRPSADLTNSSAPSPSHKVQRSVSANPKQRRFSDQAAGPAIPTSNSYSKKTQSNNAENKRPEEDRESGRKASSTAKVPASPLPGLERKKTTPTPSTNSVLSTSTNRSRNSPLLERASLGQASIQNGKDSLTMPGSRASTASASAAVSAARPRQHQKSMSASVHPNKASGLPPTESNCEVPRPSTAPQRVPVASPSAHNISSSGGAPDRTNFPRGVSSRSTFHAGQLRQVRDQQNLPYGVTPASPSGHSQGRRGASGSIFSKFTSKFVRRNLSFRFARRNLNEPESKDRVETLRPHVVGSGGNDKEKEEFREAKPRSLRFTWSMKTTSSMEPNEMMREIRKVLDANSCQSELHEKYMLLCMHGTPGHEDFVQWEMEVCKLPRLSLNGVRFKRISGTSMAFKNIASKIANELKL

[6] = target: Leukocyte tyrosine kinase receptor (Homo sapiens, UniProt P29376); assay: Inhibition of LTK (unknown origin)
[7] = target: Tyrosine-protein kinase CSK (Homo sapiens, UniProt P41240); assay: Inhibition of CSK (unknown origin)
Sequence of Tyrosine-protein kinase CSK (P41240 whole entry): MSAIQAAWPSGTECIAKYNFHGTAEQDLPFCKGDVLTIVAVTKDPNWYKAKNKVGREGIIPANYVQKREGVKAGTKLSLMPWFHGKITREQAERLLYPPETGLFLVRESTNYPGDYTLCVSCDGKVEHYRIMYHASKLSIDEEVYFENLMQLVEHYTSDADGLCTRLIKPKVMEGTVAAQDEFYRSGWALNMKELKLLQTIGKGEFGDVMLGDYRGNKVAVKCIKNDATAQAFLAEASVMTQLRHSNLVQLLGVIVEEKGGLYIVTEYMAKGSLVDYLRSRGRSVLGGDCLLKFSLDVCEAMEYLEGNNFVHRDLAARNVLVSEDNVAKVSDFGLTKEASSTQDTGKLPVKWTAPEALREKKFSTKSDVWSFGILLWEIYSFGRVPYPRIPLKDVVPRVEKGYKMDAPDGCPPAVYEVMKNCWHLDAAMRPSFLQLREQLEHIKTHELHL

[8] = target: Dual specificity tyrosine-phosphorylation-regulated kinase 3 (Homo sapiens, UniProt O43781); assay: Inhibition of DYRK3 (unknown origin)
[9] = target: Dual specificity tyrosine-phosphorylation-regulated kinase 1B (Homo sapiens, UniProt Q9Y463); assay: Inhibition of DYRK1B (unknown origin)
Sequence of Dual specificity tyrosine-phosphorylation-regulated kinase 1B (Q9Y463 whole entry): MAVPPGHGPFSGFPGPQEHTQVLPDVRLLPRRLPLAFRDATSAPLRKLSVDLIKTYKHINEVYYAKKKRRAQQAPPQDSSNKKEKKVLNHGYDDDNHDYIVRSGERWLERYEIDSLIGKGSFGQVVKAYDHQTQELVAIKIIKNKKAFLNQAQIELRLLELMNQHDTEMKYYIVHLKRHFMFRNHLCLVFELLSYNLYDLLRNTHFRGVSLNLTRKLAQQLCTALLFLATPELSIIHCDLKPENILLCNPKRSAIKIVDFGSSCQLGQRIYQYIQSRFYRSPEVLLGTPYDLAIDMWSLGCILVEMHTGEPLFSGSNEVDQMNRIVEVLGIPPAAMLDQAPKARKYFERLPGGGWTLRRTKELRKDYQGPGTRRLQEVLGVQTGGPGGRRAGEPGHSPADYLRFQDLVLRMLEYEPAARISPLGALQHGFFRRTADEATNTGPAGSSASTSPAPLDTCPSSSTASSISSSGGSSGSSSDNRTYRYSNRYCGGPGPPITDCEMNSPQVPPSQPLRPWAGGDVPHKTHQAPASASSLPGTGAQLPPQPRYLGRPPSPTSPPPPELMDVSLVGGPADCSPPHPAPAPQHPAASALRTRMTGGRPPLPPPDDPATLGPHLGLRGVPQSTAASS

Mus musculus [10] = assay: Antialzheimer activity in 5XFAD mouse assessed as alteration in plaque morphology by measuring mean plaque intensity in subiculum at 1200 ppm administered as rodent chow starting from 1.5 months and measured after 7 months by Thio-S labeling based confocal microscopic analysis (reference value: 129.81 to 150.11); format: functional; settings: route po, time 5.5 months, 4015 h
[11] = target: Inhibitor of nuclear factor kappa-B kinase subunit epsilon (Homo sapiens, UniProt Q14164); assay: Inhibition of IKBKE (unknown origin)
Sequence of Inhibitor of nuclear factor kappa-B kinase subunit epsilon (Q14164 whole entry): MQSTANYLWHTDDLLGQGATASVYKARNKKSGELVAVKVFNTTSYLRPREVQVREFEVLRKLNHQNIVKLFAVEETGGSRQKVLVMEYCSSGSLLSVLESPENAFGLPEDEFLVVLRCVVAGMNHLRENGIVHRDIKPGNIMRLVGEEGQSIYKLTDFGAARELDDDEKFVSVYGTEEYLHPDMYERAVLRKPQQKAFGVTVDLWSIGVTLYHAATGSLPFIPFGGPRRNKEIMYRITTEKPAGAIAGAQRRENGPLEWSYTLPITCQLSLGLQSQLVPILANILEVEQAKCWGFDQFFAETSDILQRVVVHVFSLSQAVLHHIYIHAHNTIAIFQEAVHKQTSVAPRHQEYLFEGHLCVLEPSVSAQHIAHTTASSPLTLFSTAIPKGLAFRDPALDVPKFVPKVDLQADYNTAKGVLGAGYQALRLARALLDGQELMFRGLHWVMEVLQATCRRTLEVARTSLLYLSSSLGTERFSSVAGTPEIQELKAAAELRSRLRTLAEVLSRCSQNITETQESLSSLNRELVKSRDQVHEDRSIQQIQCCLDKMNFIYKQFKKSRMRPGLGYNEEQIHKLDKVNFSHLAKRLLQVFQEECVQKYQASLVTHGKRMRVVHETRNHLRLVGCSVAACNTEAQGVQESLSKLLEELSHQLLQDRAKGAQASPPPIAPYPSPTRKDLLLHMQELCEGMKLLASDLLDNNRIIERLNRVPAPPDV

[12] = target: Cyclin-dependent kinase 5/CDK5 activator 1 (Homo sapiens, UniProt Q00535); assay: Inhibition of CDK5_p35 (unknown origin); format: protein-complex assay
[13] = target: cAMP-dependent protein kinase catalytic subunit alpha (Homo sapiens, UniProt P17612); assay: Inhibition of PRKACA (unknown origin)
[14] = target: Serine/threonine-protein kinase D2 (Homo sapiens, UniProt Q9BZL6); assay: Inhibition of PRKD2 (unknown origin)
Mus musculus [15] = assay: Antialzheimer activity in 5XFAD mouse assessed as average plaque volume in retro spinal cortex at 1200 ppm administered as rodent chow starting from 1.5 months and measured after 7 months by Thio-S staining based confocal microscopic analysis (reference value: 1174.18 to 2460.96 microm3); format: functional; settings: route po, time 5.5 months, 4015 h
[16] = target: Insulin-like growth factor 1 receptor (Homo sapiens, UniProt P08069); assay: Inhibition of IGF1R (unknown origin)
Sequence of Insulin-like growth factor 1 receptor (P08069 31-736 limits assumed): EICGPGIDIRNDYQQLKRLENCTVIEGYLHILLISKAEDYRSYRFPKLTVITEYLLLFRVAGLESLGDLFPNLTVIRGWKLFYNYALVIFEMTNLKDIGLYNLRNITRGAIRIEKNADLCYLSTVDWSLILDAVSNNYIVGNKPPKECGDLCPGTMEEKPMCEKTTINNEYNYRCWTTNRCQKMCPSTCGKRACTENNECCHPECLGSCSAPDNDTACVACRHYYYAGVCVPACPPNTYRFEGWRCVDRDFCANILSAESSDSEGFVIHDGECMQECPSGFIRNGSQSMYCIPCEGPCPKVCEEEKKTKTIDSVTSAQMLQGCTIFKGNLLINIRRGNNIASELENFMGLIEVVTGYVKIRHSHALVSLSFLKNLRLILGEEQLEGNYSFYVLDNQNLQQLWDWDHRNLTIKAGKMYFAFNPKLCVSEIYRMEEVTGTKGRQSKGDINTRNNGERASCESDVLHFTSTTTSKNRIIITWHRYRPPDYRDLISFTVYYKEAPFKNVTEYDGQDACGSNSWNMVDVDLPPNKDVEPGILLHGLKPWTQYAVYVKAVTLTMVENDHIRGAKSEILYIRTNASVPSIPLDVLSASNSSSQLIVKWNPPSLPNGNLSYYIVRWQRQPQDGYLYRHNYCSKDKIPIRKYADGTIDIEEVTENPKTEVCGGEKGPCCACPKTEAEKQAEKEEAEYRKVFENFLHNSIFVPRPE
Sequence of Insulin-like growth factor 1 receptor (P08069 741-1367 limits assumed): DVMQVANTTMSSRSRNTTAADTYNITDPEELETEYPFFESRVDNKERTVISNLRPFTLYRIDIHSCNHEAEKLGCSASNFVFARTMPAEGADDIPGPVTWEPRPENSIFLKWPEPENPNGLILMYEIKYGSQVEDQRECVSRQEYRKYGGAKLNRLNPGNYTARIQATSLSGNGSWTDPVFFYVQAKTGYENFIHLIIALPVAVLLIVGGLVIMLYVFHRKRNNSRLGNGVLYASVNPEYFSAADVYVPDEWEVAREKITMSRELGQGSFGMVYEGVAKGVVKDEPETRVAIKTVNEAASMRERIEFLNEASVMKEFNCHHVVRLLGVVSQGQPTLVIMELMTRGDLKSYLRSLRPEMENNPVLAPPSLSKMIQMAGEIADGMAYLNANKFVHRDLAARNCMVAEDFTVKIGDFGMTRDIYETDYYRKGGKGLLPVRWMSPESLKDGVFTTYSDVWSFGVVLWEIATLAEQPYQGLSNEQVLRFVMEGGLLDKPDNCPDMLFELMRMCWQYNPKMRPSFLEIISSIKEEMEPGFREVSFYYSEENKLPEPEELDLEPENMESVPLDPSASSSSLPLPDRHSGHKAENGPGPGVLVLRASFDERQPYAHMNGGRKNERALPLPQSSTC

Mus musculus [17] = assay: Effect on circulating leukocytes in wildtype mouse assessed as percentage of CD45+/PI- cells expressing CD8 at 1200 ppm administered as rodent chow for 10 to 24 weeks (reference value: 5.56 to 11.8 %); format: functional; settings: route po, time 10-24 weeks
Mus musculus [18] = assay: Induction of cerebral amyloid angiopathy in […] mouse at 1200 ppm administered as rodent chow for 24 weeks by immunolabeling based confocal microscopic analysis; format: functional, organism-based; settings: route po
[19] = target: Serine/threonine-protein kinase PAK 3 (Homo sapiens, UniProt O75914); assay: Inhibition of PAK3 (unknown origin)
[20] = Effect on Siglech gene expression in wild type mouse hippocampus at 1200 ppm administered as rodent chow starting from 1.5 months and measured after 7 months by RNA-Seq analysis (reference value: 3.309 to 4.234 RPKM); format: functional; settings: route po, time 5.5 months, 4015 h
Mus musculus [21] = assay: Antialzheimer activity in 5XFAD mouse assessed as percent change in claudin-5 intensity of Thio-S negative retro spinal cortex at 1200 ppm administered as rodent chow starting from 1.5 months and measured after 4 months by immunolabeling analysis relative to control; format: functional; settings: route po, time 2.5 months, 1825 h
Mus musculus [22] = assay: Effect on APP processing pathway in wildtype mouse assessed as C99 protein signal intensity in cortex at 1200 ppm administered as rodent starting from 1.5 months and measured after 7 months (reference value: 8.282 to 87.456 %); format: functional; settings: route po, time 5.5 months, 4015 h
Mus musculus [23] = assay: Antialzheimer activity in 5XFAD mouse assessed as number of open arm entries at 1200 ppm administered as rodent chow for 10 to 24 weeks by Elevated plus maze test (reference value: 10 to 33); format: functional; settings: route po, time 10-24 weeks
[24] = Volume of distribution at steady state in male rat at 1.13 mg/kg, iv administered as single dose; format: ADME, organism-based; settings: in vivo, read-out: Vdss

For `FC(F)(F)c1ccc(CNc2ccc(Cc3c[nH]c4ncc(Cl)cc34)cn2)cn1` [PEXIDARTINIB], the Activity (Mus musculus [1]) was 229 and the inhibition [2] was “Active”.

Molecule `COc1ncc(F)cc1CNc1ccc(Cc2c[nH]c3ncc(C)cc23)c(F)n1` [PLX-5622] has an IC50 [3] of over 1000 nM, an AUC(0-inf) [4] of 215 µg·h/mL and an IC50 [5] of over 1000 nM. For the same molecule, the IC50 [6] was over 1000 nM, the IC50 [7] was over 1000 nM and the IC50 [8] was over 1000 nM. It also gave an IC50 [9] of over 1000 nM, an Activity (Mus musculus [10]) of 83.86 and an IC50 [11] of over 1000 nM. For the same molecule, the IC50 [12] was over 1000 nM, the IC50 [13] was over 1000 nM and the IC50 [14] was over 1000 nM. The Activity (Mus musculus [15]) was 622.98 um3, the IC50 [16] was over 1000 nM and the Activity (Mus musculus [17]) was 6.35%. The Activity (Mus musculus [18]) was “inactive”, the IC50 [19] was over 1000 nM and the Activity [20] was 0 RPKM. The Activity (Mus musculus [21]) was 70.238%, the Activity (Mus musculus [22]) was 21.073% and the Activity (Mus musculus [23]) was 15. It also gave a Vd [24] of 1.2 L/kg.
